{"source": "ChEMBL document CHEMBL1126072", "about": "“Hydantoin bioisosteres. In vivo active spiro hydroxy acetic acid aldose reductase inhibitors” (J Med Chem, 1992)", "data": [{"target": "T1, Aldo-keto reductase family 1 member B1 (Homo sapiens, UniProt P15121)", "assay": "ARI(aldose reductase inhibitor) enantiospecificity against human placental aldose reductase.", "conditions": "not given", "units": {"IC50": "nM"}, "values": [{"smiles": "C[C@@H]1C[C@@](O)(CC(=O)O)c2cc(Cl)c(Cl)cc2O1", "IC50": 5620}]}, {"target": "T1, Aldo-keto reductase family 1 member B1", "assay": "Compound was tested in vitro for its inhibitory activity against human placental aldose reductase", "conditions": "not given", "units": {"IC50": "nM"}, "values": [{"smiles": "C[C@@H]1C[C@@](O)(CC(=O)O)c2cc(Cl)c(Br)cc2O1", "IC50": 50}, {"smiles": "C[C@@H]1C[C@@](O)(CC(=O)O)c2cc(Cl)c(F)cc2O1", "IC50": 410}, {"smiles": "C[C@@H]1C[C@@](O)(CC(=O)O)c2cc(F)c(Br)cc2O1", "IC50": 120}, {"smiles": "C[C@@H]1C[C@@](O)(CC(=O)O)c2cc(F)c(F)cc2O1", "IC50": 350}]}, {"target": "T1, Aldo-keto reductase family 1 member B1", "assay": "Inhibitory activity against human placental aldose reductase", "conditions": "not given", "units": {"IC50": "nM"}, "values": [{"smiles": "C1CCC(NC2CCCCC2)CC1.O=C(O)C[C@]1(O)C[C@@H](C(=O)c2ccccc2)Oc2ccc(F)cc21", "IC50": 1390}, {"smiles": "C[C@@H]1COc2ccc(F)cc2[C@]1(O)CC(=O)O", "IC50": 11000}, {"smiles": "O=C(O)C[C@@]1(O)c2cc(F)ccc2O[C@@H]2CCCC[C@@H]21", "IC50": 11000}, {"smiles": "Cc1cc2c(cc1[N+](=O)[O-])[C@](O)(CC(=O)O)C[C@@H](C)O2", "IC50": 90}, {"smiles": "C[C@@H]1C[C@@](O)(CC(=O)O)c2cc([N+](=O)[O-])c(Cl)cc2O1", "IC50": 110}, {"smiles": "C[C@@H]1C[C@@](O)(CC(=O)O)c2ccc(F)cc2O1", "IC50": 5420}, {"smiles": "C[C@@H]1C[C@@](O)(CC(=O)O)c2cc(Cl)cc(Cl)c2O1", "IC50": 1000}, {"smiles": "C[C@@H]1C[C@@](O)(CC(=O)O)c2cc(Cl)c(Br)cc2O1", "IC50": 70}, {"smiles": "C[C@@H]1C[C@@](O)(CC(=O)O)c2cccc(Cl)c2O1", "IC50": 5700}, {"smiles": "O=C(O)C[C@]1(O)C[C@@H](c2ccccc2)Oc2ccc(F)cc21", "IC50": 2670}, {"smiles": "CC(C)(C)[C@@H]1C[C@@](O)(CC(=O)O)c2cc(F)ccc2O1", "IC50": 360}, {"smiles": "C[C@@H]1C[C@@](O)(CC(=O)O)c2cc(Br)ccc2O1", "IC50": 1670}, {"smiles": "CCc1cc2c(cc1Cl)[C@](O)(CC(=O)O)C[C@@H](C)O2", "IC50": 100}, {"smiles": "C[C@@H]1C[C@@](O)(CC(=O)O)c2ccc(Cl)cc2O1", "IC50": 3320}, {"smiles": "C[C@@H]1C[C@@](O)(CC(=O)O)c2c(Cl)cccc2O1", "IC50": 43500}, {"smiles": "CC[C@@H]1C[C@@](O)(CC(=O)O)c2cc(F)ccc2O1", "IC50": 620}, {"smiles": "O=C(O)C[C@]1(O)C[C@@H](CCc2ccccc2)Oc2ccc(F)cc21", "IC50": 1140}, {"smiles": "C[C@@H]1C[C@@](O)(CC(=O)O)c2cc(Cl)c(F)cc2O1", "IC50": 390}, {"smiles": "C[C@@H]1C[C@@](O)(CC(=O)O)c2c(Cl)cc(Cl)cc2O1", "IC50": 29400}, {"smiles": "C[C@@H]1C[C@@](O)(CC(=O)O)C2=C(C=CCC2(C)[N+](=O)[O-])O1", "note": "(stereo partly drawn)", "IC50": 1630}, {"smiles": "CC1(C)C[C@@](O)(CC(=O)O)c2cc(Cl)c(Cl)cc2O1", "IC50": 1860}, {"smiles": "C[C@@H]1C[C@@](O)(CC(=O)O)c2c(ccc(F)c2Br)O1", "IC50": 4500}, {"smiles": "C[C@@H]1C[C@@](O)(CC(=O)O)c2cc(F)c(Br)cc2O1", "IC50": 90}, {"smiles": "C[C@@H]1C[C@@](O)(CC(=O)O)c2cc(F)c(F)cc2O1", "IC50": 250}]}, {"system": "Rattus norvegicus", "assay": "Effective dose was tested against the inhibition of sorbitol accumulation in sciatic nerves from streptozotocin-diabetic rats dosed at 3*25 mg/kg over 27h.", "format": "functional", "conditions": "Sciatic nerve", "units": {"ED50": "mg/kg"}, "values": [{"smiles": "Cc1cc2c(cc1[N+](=O)[O-])[C@](O)(CC(=O)O)C[C@@H](C)O2", "ED50": 35}, {"smiles": "C[C@@H]1C[C@@](O)(CC(=O)O)c2cc([N+](=O)[O-])c(Cl)cc2O1", "ED50": 14.9}, {"smiles": "C[C@@H]1C[C@@](O)(CC(=O)O)c2cc(Cl)cc(Cl)c2O1", "ED50": 26.6}, {"smiles": "C[C@@H]1C[C@@](O)(CC(=O)O)c2cc(Cl)c(Br)cc2O1", "ED50": 11.3}, {"smiles": "CC(C)(C)[C@@H]1C[C@@](O)(CC(=O)O)c2cc(F)ccc2O1", "ED50": 47.6}, {"smiles": "C[C@@H]1C[C@@](O)(CC(=O)O)c2cc(Br)ccc2O1", "ED50": 60.8}, {"smiles": "CCc1cc2c(cc1Cl)[C@](O)(CC(=O)O)C[C@@H](C)O2", "ED50": 13.6}, {"smiles": "CC[C@@H]1C[C@@](O)(CC(=O)O)c2cc(F)ccc2O1", "ED50": 50.6}, {"smiles": "C[C@@H]1C[C@@](O)(CC(=O)O)c2cc(Cl)c(F)cc2O1", "ED50": 19}, {"smiles": "C[C@@H]1C[C@@](O)(CC(=O)O)c2cc(F)c(Br)cc2O1", "ED50": 4.94}, {"smiles": "C[C@@H]1C[C@@](O)(CC(=O)O)c2cc(F)c(F)cc2O1", "ED50": 5.94}]}, {"system": "Rattus norvegicus", "assay": "In vivo inhibition of sorbitol accumulation in sciatic nerves from streptozotocin-diabetic rats dosed at 1*25 mg/kg over 5 days.", "format": "functional, Sciatic nerve", "conditions": "not given", "units": {"Inhibition": "%"}, "values": [{"smiles": "C[C@@H]1C[C@@](O)(CC(=O)O)c2cc(Cl)c(Br)cc2O1", "Inhibition": 33}, {"smiles": "C[C@@H]1C[C@@](O)(CC(=O)O)c2cc(Cl)c(F)cc2O1", "Inhibition": -30}, {"smiles": "C[C@@H]1C[C@@](O)(CC(=O)O)c2cc(F)c(Br)cc2O1", "Inhibition": 44}, {"smiles": "C[C@@H]1C[C@@](O)(CC(=O)O)c2cc(F)c(F)cc2O1", "Inhibition": -20}]}, {"system": "Rattus norvegicus", "assay": "In vivo inhibition of sorbitol accumulation in sciatic nerves from streptozotocin-diabetic rats dosed at 3*25 mg/kg over 27h.", "format": "functional, Sciatic nerve", "conditions": "not given", "units": {"Inhibition": "%"}, "values": [{"smiles": "C[C@@H]1C[C@@](O)(CC(=O)O)c2cc(Cl)c(Br)cc2O1", "Inhibition": 46}, {"smiles": "C[C@@H]1C[C@@](O)(CC(=O)O)c2cc(Cl)c(F)cc2O1", "Inhibition": 29}, {"smiles": "C[C@@H]1C[C@@](O)(CC(=O)O)c2cc(F)c(Br)cc2O1", "Inhibition": 73}, {"smiles": "C[C@@H]1C[C@@](O)(CC(=O)O)c2cc(F)c(F)cc2O1", "Inhibition": 67}]}, {"system": "Rattus norvegicus", "assay": "Inhibition of sorbitol accumulation in sciatic nerves from streptozotocin-diabetic rats dosed at 3*10 mg/kg over 27h.", "format": "functional, Sciatic nerve", "conditions": "not given", "summary_of_the_method": "(§1)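 Male Sprague-Dawley rats (180–220 g, 42–54 days) made diabetic with streptozotocin 85 mg/kg at 0 h. Oral gavage at 4, 7 and 24 h, dose quoted per time point. Sciatic nerve sorbitol measured with sorbitol dehydrogenase/NAD in pH 9.4 glycine. Mean (±SEM) percent inhibition against untreated diabetic controls, Student's t test on absolute sorbitol.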", "units": {"Inhibition": "%"}, "values": [{"smiles": "C[C@@H]1C[C@@](O)(CC(=O)O)c2cc(Cl)c(Br)cc2O1", "Inhibition": 46}, {"smiles": "CCc1cc2c(cc1Cl)[C@](O)(CC(=O)O)C[C@@H](C)O2", "Inhibition": 40}, {"smiles": "C[C@@H]1C[C@@](O)(CC(=O)O)c2cc(Cl)c(F)cc2O1", "Inhibition": 29}, {"smiles": "C[C@@H]1C[C@@](O)(CC(=O)O)c2cc(F)c(Br)cc2O1", "Inhibition": 73}, {"smiles": "C[C@@H]1C[C@@](O)(CC(=O)O)c2cc(F)c(F)cc2O1", "Inhibition": 67}]}, {"system": "Rattus norvegicus", "assay": "Inhibition of sorbitol accumulation in sciatic nerves from streptozotocin-diabetic rats dosed at 3*25 mg/kg over 27h.", "format": "functional, Sciatic nerve", "conditions": "not given", "units": {"Inhibition": "%"}, "values": [{"smiles": "C1CCC(NC2CCCCC2)CC1.O=C(O)C[C@]1(O)C[C@@H](C(=O)c2ccccc2)Oc2ccc(F)cc21", "Inhibition": 1}, {"smiles": "Cc1cc2c(cc1[N+](=O)[O-])[C@](O)(CC(=O)O)C[C@@H](C)O2", "Inhibition": 39}, {"smiles": "C[C@@H]1C[C@@](O)(CC(=O)O)c2cc([N+](=O)[O-])c(Cl)cc2O1", "Inhibition": 67}, {"smiles": "C[C@@H]1C[C@@](O)(CC(=O)O)c2cc(Cl)cc(Cl)c2O1", "Inhibition": 48}, {"smiles": "CC(C)(C)[C@@H]1C[C@@](O)(CC(=O)O)c2cc(F)ccc2O1", "Inhibition": 29}, {"smiles": "C[C@@H]1C[C@@](O)(CC(=O)O)c2cc(Br)ccc2O1", "Inhibition": 21}, {"smiles": "C[C@@H]1C[C@@](O)(CC(=O)O)c2ccc(Cl)cc2O1", "Inhibition": 0}, {"smiles": "CC[C@@H]1C[C@@](O)(CC(=O)O)c2cc(F)ccc2O1", "Inhibition": 27}, {"smiles": "O=C(O)C[C@]1(O)C[C@@H](CCc2ccccc2)Oc2ccc(F)cc21", "Inhibition": 5}, {"smiles": "C[C@@H]1C[C@@](O)(CC(=O)O)C2=C(C=CCC2(C)[N+](=O)[O-])O1", "note": "(stereo partly drawn)", "Inhibition": -31}, {"smiles": "CC1(C)C[C@@](O)(CC(=O)O)c2cc(Cl)c(Cl)cc2O1", "Inhibition": 6}]}, {"system": "Rattus norvegicus", "assay": "Inhibition of sorbitol accumulation in sciatic nerves from streptozotocin-diabetic rats dosed at 3*50 mg/kg over 27h.", "format": "functional, Sciatic nerve", "conditions": "not given", "summary_of_the_method": "as §1", "units": {"Inhibition": "%"}, "values": [{"smiles": "O=C(O)C[C@]1(O)C[C@@H](c2ccccc2)Oc2ccc(F)cc21", "Inhibition": 3}]}, {"system": "Rattus norvegicus", "assay": "Plasma concentration at 3h after the last dose of 25 mg/kg for 5 days.", "format": "functional", "conditions": "not given", "units": {"Tissue levels": "µg/mL"}, "values": [{"smiles": "C[C@@H]1C[C@@](O)(CC(=O)O)c2cc(Cl)c(Br)cc2O1", "Tissue levels": 12.7}, {"smiles": "C[C@@H]1C[C@@](O)(CC(=O)O)c2cc(Cl)c(F)cc2O1", "Tissue levels": 13.4}, {"smiles": "C[C@@H]1C[C@@](O)(CC(=O)O)c2cc(F)c(Br)cc2O1", "Tissue levels": 8.8}, {"smiles": "C[C@@H]1C[C@@](O)(CC(=O)O)c2cc(F)c(F)cc2O1", "Tissue levels": 2.19}]}, {"system": "Rattus norvegicus", "assay": "Nerve concentration at 3h after the last dose of 25 mg/kg for 5 days.", "format": "functional", "conditions": "not given", "units": {"Tissue levels": "µg/mL"}, "values": [{"smiles": "C[C@@H]1C[C@@](O)(CC(=O)O)c2cc(Cl)c(Br)cc2O1", "Tissue levels": 3.11}, {"smiles": "C[C@@H]1C[C@@](O)(CC(=O)O)c2cc(Cl)c(F)cc2O1", "Tissue levels": 2.35}, {"smiles": "C[C@@H]1C[C@@](O)(CC(=O)O)c2cc(F)c(Br)cc2O1", "Tissue levels": 1.31}, {"smiles": "C[C@@H]1C[C@@](O)(CC(=O)O)c2cc(F)c(F)cc2O1", "Tissue levels": "<0.1"}]}]}
